Measurements gathered from unrelated publications.
Values after ≈ are worked out from the molar mass of the structure shown.

| SMILES | target or system | test | system | setting | quantity | value |
| --- | --- | --- | --- | --- | --- | --- |
| c1ccc([Se][Au]=[c]2n(C3CCCCC3)ccn2C2CCCCC2)cc1 | HT-29 | cell growth or viability, crystal violet | – | – | IC50 | 1.1 µM |
| N#Cc1nc[n]([Au][PH](c2ccccc2)(c2ccccc2)c2ccccc2)c1C#N | IMR-90 | cell growth or viability, MTT | – | 48 h | IC50 | 64 µM |
| [H]/N=C(/N)N[C@H]1[C@H](O)[C@@H](O)[C@H](O[C@@H]2O[C@@H](C)[C@](O)(C=O)[C@H]2O[C@@H]2O[C@@H](CO)[C@H](O)[C@@H](O)[C@@H]2NC)[C@@H](N/C(N)=N\[H])[C@@H]1O | Klebsiella pneumoniae | microbial growth, broth dilution | ATCC43816 | – | MIC | 2 µg/mL (≈ 3.44 µM) |
| C[C@@H](O)[C@H]1C(=O)N2C(C(=O)O)=C(S[C@@H]3CN[C@H](C(=O)N(C)C)C3)[C@H](C)[C@H]12 | Klebsiella pneumoniae | microbial growth | ATCCBAA1705 | drug-resistant strain | MIC | > 8 µg/mL |
| Clc1nc[n]([Au][PH](c2ccccc2)(c2ccccc2)c2ccccc2)c1Cl | IMR-90 | cell growth or viability, MTT | – | 48 h | IC50 | 54.9 µM |
| NCC[C@H](O)C(=O)N[C@@H]1C[C@H](N)[C@@H](O[C@H]2O[C@H](CN)[C@@H](O)[C@H](O)[C@H]2O)[C@H](O)[C@H]1O[C@H]1O[C@H](CO)[C@@H](O)[C@H](N)[C@H]1O | Mycobacterium tuberculosis variant bovis BCG | microbial growth | BCG | – | MIC50 | 0.32 µg/mL (≈ 0.546 µM) |
| N.N.[Cl][Pt][Cl] | CA46 | cell growth or viability, ATP luminescence | – | 10 µM, 72 h | inhibition | 95% |
| NNC(=O)c1ccncc1 | Mycobacterium tuberculosis variant bovis BCG | microbial growth | BCG | – | MIC90 | 0.24 µg/mL (≈ 1.75 µM) |
| C[C@H]1COc2c(N3CCN(C)CC3)c(F)cc3c(=O)c(C(=O)O)cn1c23 | Klebsiella pneumoniae | microbial growth | ATCCBAA1705 | drug-resistant strain | MIC | > 8 µg/mL |
